How the values were obtained:
[1] = Selectivity index, ratio of IC50 for HEK293 cells to IC50 for human A2780 cells; type: toxicity; conditions: HEK293 cells versus A2780 cells, read-out: Ratio IC50
Procedure, shortened: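 Selectivity index is the IC50 against HEK-293 cells divided by the IC50 against A2780 ovarian cancer cells, each from this paper's cytotoxicity testing.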

[2] = tested on: A2780; experiment: Cytotoxicity against human A2780 cells assessed as reduction in cell viability incubated for 72 hrs by MTT assay; type: functional, cell-based
[3] = tested on: HEK293; experiment: Cytotoxicity against HEK293 cells assessed as reduction in cell viability incubated for 72 hrs by MTT assay; type: cell-based; conditions: Homo sapiens, HEK293, 72 h
[4] = tested on: L5178Y; experiment: Cytotoxicity against mouse L5178Y cells assessed as reduction in cell viability incubated for 72 hrs by MTT assay; type: functional, cell-based
Procedure, shortened: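 Murine L5178Y lymphoma cells were the cells tested, with kahalalide F run in parallel as the positive control. The read-out was IC50.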

[5] = tested on: J82; experiment: Cytotoxicity against human J82 cells assessed as reduction in cell viability incubated for 72 hrs by high content analysis based fluorescent live/dead assay; type: functional
Procedure, shortened: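 J82 bladder cancer cells were analysed by fluorescent live/dead staining. An imaging system gave direct counts of live and dead cells, and IC50 values were derived from these counts.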

[6] = Homo sapiens, A2780, 72 h, read-out: IC50
[7] = Mus musculus, L5178Y, 72 h, read-out: IC50
[8] = Homo sapiens, J82, 72 h, read-out: IC50

CC(C)=CCC[C@]1(C)[C@@H](O)CC[C@@]2(C)[C@H]1CC[C@H]1Cc3c([nH]c4ccccc34)[C@@]12C [EMINDOLE SB]
selectivity ratio [1]: 5.4
IC50 [2, 6]: 8.2 µM
IC50 [3]: 44.6 µM
IC50 [4, 7]: 18.3 µM

CC(C)(O)[C@H]1O[C@@]2(O)CC[C@@]3(C)[C@@H](CC[C@H]4Cc5c([nH]c6ccccc56)[C@@]43C)C2=CC1=O
IC50 ([2]; a2780): Not Active
IC50 [3]: 39.8 µM
IC50 [4, 7]: 6.2 µM

CC(C)=CCc1ccc2[nH]c3c(c2c1)C[C@@H]1CC[C@@]2(O)C4=CC(=O)[C@@H](C(C)(C)O)O[C@H]4CC[C@]2(C)[C@@]31C
IC50 ([2]; a2780): Not Active
IC50 [4, 7]: 12.9 µM

CC(C)(O)[C@@H]1CC[C@]2(C)[C@H](CC[C@@]3(C)[C@H]2CC[C@H]2Cc4c([nH]c5ccccc45)[C@@]23C)O1 [PASPALINE]
selectivity ratio [1]: 8.1
IC50 [2, 6]: 5.3 µM
IC50 [3]: 43 µM
IC50 ([4]; l5178y): Not Active

CC1(C)CC2=C(Cc3cc4c5c([nH]c4cc32)[C@@]2(C)[C@@H](CC[C@@]3(O)C4=CC(=O)[C@@H](C(C)(C)O)O[C@H]4CC[C@@]32C)C5)C(C)(C)O1
IC50 [2, 6]: 12.8 µM
IC50 [4, 7]: 10.9 µM

CO[C@]12CC[C@@]3(C)[C@@](O)(CC[C@H]4Cc5c([nH]c6cc7c(cc56)CC5=C7CC(C)(C)OC5(C)C)[C@@]43C)C1=CC(=O)[C@@H](C(C)(C)O)O2
IC50 [2, 6]: 32.2 µM
IC50 [5, 8]: 96.7 µM
IC50 ([4]; l5178y): Not Active

CC(C)(O)[C@H]1O[C@@]2(O)CC[C@@]3(C)C(=CC[C@H]4Cc5c([nH]c6ccccc56)[C@@]43C)C2=CC1=O
IC50 ([2]; a2780): Not Active
IC50 [3]: 27.9 µM
IC50 [4, 7]: 5.3 µM

CC1(C)CC2=C(Cc3cc4c(cc32)NC(=O)[C@@]2(C)[C@@H](CC[C@@]3(O)C5=CC(=O)[C@@H](C(C)(C)O)O[C@H]5CC[C@@]32C)CC4=O)C(C)(C)O1
selectivity ratio [1]: 2.4
IC50 [2, 6]: 11.9 µM
IC50 [3]: 28.3 µM
IC50 [5, 8]: 29.4 µM
IC50 [4, 7]: 7.6 µM

CC(C)=CCc1ccc2[nH]c3c(c2c1)C[C@@H]1CC[C@@]2(O)C4=CC(=O)[C@@H]5O[C@@]4(CC[C@]2(C)[C@@]31C)OC5(C)C
IC50 [2, 6]: 19.8 µM
IC50 ([4]; l5178y): Not Active

CO[C@]12CC[C@@]3(C)[C@@](O)(CC[C@H]4Cc5c([nH]c6ccccc56)[C@@]43C)C1=CC(=O)[C@@H](C(C)(C)O)O2
IC50 [2, 6]: 12.2 µM
IC50 [5, 8]: 55.3 µM
IC50 ([4]; l5178y): Not Active

CO[C@]12CC[C@@]3(C)[C@@](O)(CC[C@H]4CC(=O)c5cc6c(cc5NC(=O)[C@@]43C)C3=C(C6)C(C)(C)OC(C)(C)C3)C1=CC(=O)[C@@H](C(C)(C)O)O2
IC50 [2, 6]: 19.4 µM
IC50 [5, 8]: 73 µM
IC50 ([4]; l5178y): Not Active

CC1(C)O[C@@]23CC[C@]4(C)c5cc6[nH]c7ccccc7c6cc5CC[C@H]4C2=CC(=O)[C@@H]1O3
selectivity ratio [1]: 3.3
IC50 [2, 6]: 8.7 µM
IC50 [3]: 28.5 µM
IC50 [5, 8]: 40.6 µM
IC50 [4, 7]: 3.6 µM

CC1(C)CC2=C(Cc3cc4c5c([nH]c4cc32)[C@@]2(C)[C@@H](CC[C@@]3(O)C4=CC(=O)[C@@H](C(C)(C)O)OC4=CC[C@@]32C)C5)C(C)(C)O1
selectivity ratio [1]: 4.8
IC50 [2, 6]: 7.8 µM
IC50 [3]: 37.4 µM
IC50 [5, 8]: 31.7 µM
IC50 [4, 7]: 8.1 µM

CC(C)(O)[C@H]1O[C@H]2CC[C@@]3(C)[C@@H](CC[C@H]4Cc5c([nH]c6ccccc56)[C@@]43C)C2=CC1=O [DEHYDROXYPAXILLINE]
IC50 [2, 6]: 17.1 µM
IC50 ([4]; l5178y): Not Active

CC1(C)CC2=C(Cc3cc(C(=O)C[C@@H]4CC[C@@]5(O)C6=CC(=O)[C@@H](C(C)(C)O)O[C@H]6CC[C@]5(C)[C@@]4(C)C(=O)O)c(N)cc32)C(C)(C)O1
IC50 [2, 6]: 51.5 µM
IC50 ([5]; j82): Not Active
IC50 ([4]; l5178y): Not Active

CC(C)(O)[C@H]1O[C@H]2CC[C@@]3(C)[C@@H](CC[C@H]4Cc5c([nH]c6ccccc56)[C@@]43C)C2=C[C@H]1O
IC50 [2, 6]: 28.5 µM
IC50 ([4]; l5178y): Not Active

CC1(C)O[C@@]23CC[C@@]4(C)C(=CC[C@H]5Cc6c([nH]c7ccccc67)[C@@]54C)C2=CC(=O)[C@@H]1O3
selectivity ratio [1]: 1.8
IC50 [2, 6]: 12.2 µM
IC50 [3]: 21.7 µM
IC50 [5, 8]: 42.1 µM
IC50 [4, 7]: 5.3 µM
